Laboratory results published in ChEMBL document CHEMBL3393025, “Discovery of dual leucine zipper kinase (DLK, MAP3K12) inhibitors with activity in neurodegeneration models” (J Med Chem, 2015).

Columns and labels:
[1] = target: T1, Mitogen-activated protein kinase kinase kinase 12 (Homo sapiens, UniProt Q12852); experiment: Inhibition of human DLK transfected in HEK293 cells assessed as JNK phosphorylation after 5.5 hrs by Hoechst-33342 staining-based assay; format: cell-based
T1 sequence (Q12852 whole entry): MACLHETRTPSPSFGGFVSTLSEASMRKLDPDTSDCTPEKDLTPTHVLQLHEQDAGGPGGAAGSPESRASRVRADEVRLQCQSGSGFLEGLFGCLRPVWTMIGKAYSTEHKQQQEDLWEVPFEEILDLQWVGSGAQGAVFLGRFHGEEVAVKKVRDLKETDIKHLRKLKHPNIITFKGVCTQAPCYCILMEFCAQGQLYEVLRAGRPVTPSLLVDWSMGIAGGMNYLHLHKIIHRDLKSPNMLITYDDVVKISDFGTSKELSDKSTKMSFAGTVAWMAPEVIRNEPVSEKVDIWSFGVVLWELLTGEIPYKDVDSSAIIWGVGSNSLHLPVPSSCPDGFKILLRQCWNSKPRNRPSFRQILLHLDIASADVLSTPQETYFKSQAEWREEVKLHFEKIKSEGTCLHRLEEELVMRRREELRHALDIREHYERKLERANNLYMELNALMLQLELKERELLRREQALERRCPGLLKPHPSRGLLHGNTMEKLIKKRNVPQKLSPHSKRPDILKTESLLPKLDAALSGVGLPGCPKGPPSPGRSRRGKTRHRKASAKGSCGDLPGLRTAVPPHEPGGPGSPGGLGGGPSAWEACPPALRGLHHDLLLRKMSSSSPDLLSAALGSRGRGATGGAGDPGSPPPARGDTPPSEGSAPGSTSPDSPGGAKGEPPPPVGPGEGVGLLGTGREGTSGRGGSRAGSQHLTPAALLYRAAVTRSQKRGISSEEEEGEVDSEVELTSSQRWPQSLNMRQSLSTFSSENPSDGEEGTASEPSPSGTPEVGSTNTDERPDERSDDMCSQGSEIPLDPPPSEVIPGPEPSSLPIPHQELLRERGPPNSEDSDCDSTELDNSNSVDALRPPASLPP

[2] = target: T1, Mitogen-activated protein kinase kinase kinase 12; experiment: Inhibition of DLK (unknown origin)
[3] = Neuroprotective activity in E14.5 rat embryo DRG neurons; format: functional; conditions: drg neuron
In short: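 DRG neurons freshly dissected from E14.5 rat embryos, plated at 1200−2000 cells/well on an astrocyte monolayer in DMEM/F12 with N3 supplement, 0.18% glucose and 25 ng/mL NGF. 200 μM uridine and 100 μM 5-fluorodeoxyuridine added next day. Cultured 4 days before axon degeneration assay. IC50 reported.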

Row | IC50 [1] [nM] | Ki [2] [nM] | Structure (SMILES) | IC50 [3] [nM]
1 | 57 | 0.7 | N#Cc1ccnc(Nc2cc(C3CN(C4COC4)C3)cc(N3CCC(F)(F)C3)n2)c1 | 99
2 | 69 | 1 | CC(=O)N1CCC(c2cc(Nc3cc(C(F)(F)F)ccn3)nc(N3CCC(F)(F)C3)c2)CC1 | 171
3 | 1000 | 57 | COc1ccnc(Nc2cc(C3CCCN(C(=O)c4ccccc4)C3)nc(C)n2)c1 (racemic) | –
4 | 408 | 7 | FC1(F)CCN(c2nc(Nc3cc(C(F)(F)F)ccn3)cc(C3CCCNC3)n2)C1 (stereo not drawn) | –
5 | – | 166 | CC(=O)N1CCC(c2cc(Nc3cc(C(F)(F)F)ccn3)nc(N3CC(F)(F)C3)n2)CC1 | –
6 | 1300 | 4 | Cc1nc(Nc2cc(C(C)C)ccn2)cc(C2CCCN(C(=O)c3ccccc3)C2)n1 (racemic) | –
7 | 440 | 41 | FC1(F)CCN(c2nc(Nc3cc(C(F)(F)F)ccn3)cc(C3CCOCC3)n2)C1 | –
8 | 1600 | – | Cc1cc(C2CCN(C3COC3)CC2)cc(Nc2cc(C#N)ccn2)n1 | –
9 | 109 | 7 | FC(F)(F)c1ccnc(Nc2cc(C3CCCNC3)nc(N3CCCC3)n2)c1 (stereo not drawn) | –
10 | 300 | 33 | CC(=O)N1CCC(c2cc(Nc3cc(C(F)(F)F)ccn3)nc(N3CCC(F)(F)C3)n2)CC1 | –
11 | 233 | 8 | COC1CN(c2cc(C3CCN(C4COC4)CC3)cc(Nc3cc(C#N)ccn3)n2)C1 | 697
12 | – | 725 | Cc1nc(Nc2cc(C(F)(F)F)ccn2)cc(C2CCCNC2)n1 (racemic) | –
13 | 193 | 14 | CC(C)(C#N)c1cc(Nc2cc(C#N)ccn2)nc(N2CCC(F)(F)C2)c1 | –
14 | – | 25 | CC(=O)N1CCC(c2cc(Nc3cc(C#N)ccn3)nc(N3CCC(F)(F)C3)c2)CC1 | 180
15 | 125 | 5 | CC(C)(O)c1cc(Nc2cc(C#N)ccn2)nc(N2CCC(F)(F)C2)c1 | 401
16 | 62 | 1 | N#Cc1ccnc(Nc2cc(C3CCN(C4COC4)CC3)cc(C3CC3)n2)c1 | 155
17 | – | 431 | CC(=O)N1CCC(c2cc(Nc3cc(C(F)(F)F)ccn3)nc(N3CCOCC3)n2)CC1 | –
18 | 767 | 85 | Cc1ccnc(Nc2cc(C3CCCN(C(=O)c4ccccc4)C3)nc(C)n2)c1 (racemic) | –
19 | 213 | – | CCc1cc(C2CCN(C3COC3)CC2)cc(Nc2cc(C#N)ccn2)n1 | 916
20 | – | 942 | Cc1nc(Nc2ccccn2)cc(C2CCCN(C(=O)c3ccccc3)C2)n1 (racemic) | –
21 | 486 | 18 | Cc1nc(Nc2cc(C3CC3)ccn2)cc(C2CCCN(C(=O)c3ccccc3)C2)n1 (racemic) | –
22 | 1000 | 90 | Cc1nc(Nc2cc(C#N)ccn2)cc(C2CCCN(C(=O)c3ccccc3)C2)n1 (racemic) | –
23 | 229 | 24 | Cc1nc(Nc2cc(C(F)(F)F)ccn2)cc(C2CCCN(C(=O)c3ccccc3)C2)n1 (racemic) | –
24 | 64 | 0.2 | N#Cc1ccnc(Nc2cc(C3CCN(C4COC4)CC3)cc(OC3CCC3)n2)c1 | 46
25 | 79 | 5 | N#Cc1ccnc(Nc2cc(C3(C#N)CCOCC3)cc(N3CCC(F)(F)C3)n2)c1 | –
26 | 141 | 8 | N#Cc1ccnc(Nc2cc(C3CCN(C4COC4)CC3)cc(N3CCC3)n2)c1 | 448
27 | 70 | 0.9 | N#Cc1ccnc(Nc2cc(C3CCOCC3)cc(N3CCC(F)(F)C3)n2)c1 | –
28 | 641 | 35 | Cc1nc(Nc2ncc(C)s2)cc(C2CCCN(C(=O)c3ccccc3)C2)n1 (racemic) | –
